Compound activity: PubChem BioAssay, Sanford-Burnham Center for Chemical Genomics
SUMO1 PPI mod = modulators of SUMO1 protein-protein interactions, primary screen, biochemical, uHTS | SUMO1 binding to a labelled peptide, TR-FRET, 1 h | Small ubiquitin-related modifier 1 (Homo sapiens), P63165 | inhibition, % at 20 µM | 360,000 compounds, 0.33% hits; in the data active = inhibition above about 37%
Target sequence (P63165 whole entry, looked up): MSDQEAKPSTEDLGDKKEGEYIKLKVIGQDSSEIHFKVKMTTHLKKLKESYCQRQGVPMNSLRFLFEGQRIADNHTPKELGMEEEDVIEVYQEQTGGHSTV
HKDC1 inh = HKDC1 hexokinase inhibitors, primary screen, biochemical, fluorescence, uHTS. AID 493160, 2011. inhibition, % at 20 µM. 340,000 compounds, 0.16% hits. recombinant HKDC1, G6PDH/diaphorase resazurin coupled fluorescence;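 active = inhibition above about 35% when tested at 20 µM, limit read from the data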;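 also: plate controls were DMSO wells with enzyme for no effect and DMSO wells lacking enzyme for full effect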
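Test system: recombinant HKDC1 (HK5) hexokinase enzyme, produced in-house / Doses: 20 µM test compound, 1% DMSO / Timing: 90 min, room temperature / Detection: G6PDH/diaphorase-coupled fluorescence, 1 mM NADP, 100 µM resazurin, 525/613 nm / Control set: DMSO wells with and without enzyme mix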
LMPTP block = LMPTP phosphatase inhibitors, primary screen, biochemical, fluorescence intensity, uHTS; Low molecular weight phosphotyrosine protein phosphatase (Homo sapiens), P24666; recombinant LMPTP-A, OMFP fluorogenic substrate; inhibition, % at 20 µM; 360,000 compounds, 0.22% hits;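 active = compounds that cut the enzyme signal by at least half of the control window in the single-dose screen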;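 also: plate controls were DMSO wells with enzyme plus substrate for no effect and substrate without enzyme for full effect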
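test system = LMPTP-A | amount = 0.625 nM LMPTP-A final | reagent = fluorogenic phosphatase substrate OMFP at 400 µM final | incubation = 50 min at room temperature | benchmarks = no-enzyme low control, uninhibited high control | medium = Bis-Tris pH 6.0, DTT, detergent | signal = fluorescence intensity of OMFP turnover product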
Scp-1 inhibitor = Scp-1 phosphatase inhibitors, primary screen, biochemical, colorimetric, uHTS; Carboxy-terminal domain RNA polymerase II polypeptide A small phosphatase 1 (Homo …; Recombinant Scp1, phosphopeptide, malachite green phosphate absorbance; inhibition, % at 20 µM; 340,000 compounds, 0.88% hits;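 active = inhibition above about 50% at 20 µM, limit read from the data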;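 also: plate controls were DMSO wells with enzyme for no effect and wells lacking enzyme for full effect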
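Test system: SCP-1 phosphatase catalytic domain, residues 76-261 | Compound dosing: One concentration, 20 µM, with 1.0% DMSO | Schedule: 45 min room-temperature reaction, 5 min colour, 30 min stabiliser | Detection: Absorbance at 630 nm | Read-out basis: % inhibition of SCP-1 phosphate liberation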
DNMT1 block = human DNMT1 methyltransferase inhibitors, primary screen, biochemical, molecular beacon, fluorescence, HinP1I cleavage, uHTS; DNA (cytosine-5)-methyltransferase 1 (Homo sapiens), P26358; inhibition (reported as % activation of signal), % at 10 µM; 360,000 compounds, 0.83% hits; AID 588458, 2011; in the data active = inhibition above about 50%
STEP inh = STEP phosphatase inhibitors, primary screen, biochemical, fluorescence intensity, uHTS; Tyrosine-protein phosphatase non-receptor type 5 (Homo sapiens), P54829; recombinant STEP, OMFP fluorogenic substrate; inhibition, % at 20 µM; 360,000 compounds, 0.25% hits; AID 588621, 2011;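 active = inhibition at 20 µM, scaled per plate between control wells, above about 37%, limit read from the data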;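 also: 0% = DMSO with enzyme and substrate and 100% = substrate only without enzyme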
Target sequence (P54829 whole entry, looked up): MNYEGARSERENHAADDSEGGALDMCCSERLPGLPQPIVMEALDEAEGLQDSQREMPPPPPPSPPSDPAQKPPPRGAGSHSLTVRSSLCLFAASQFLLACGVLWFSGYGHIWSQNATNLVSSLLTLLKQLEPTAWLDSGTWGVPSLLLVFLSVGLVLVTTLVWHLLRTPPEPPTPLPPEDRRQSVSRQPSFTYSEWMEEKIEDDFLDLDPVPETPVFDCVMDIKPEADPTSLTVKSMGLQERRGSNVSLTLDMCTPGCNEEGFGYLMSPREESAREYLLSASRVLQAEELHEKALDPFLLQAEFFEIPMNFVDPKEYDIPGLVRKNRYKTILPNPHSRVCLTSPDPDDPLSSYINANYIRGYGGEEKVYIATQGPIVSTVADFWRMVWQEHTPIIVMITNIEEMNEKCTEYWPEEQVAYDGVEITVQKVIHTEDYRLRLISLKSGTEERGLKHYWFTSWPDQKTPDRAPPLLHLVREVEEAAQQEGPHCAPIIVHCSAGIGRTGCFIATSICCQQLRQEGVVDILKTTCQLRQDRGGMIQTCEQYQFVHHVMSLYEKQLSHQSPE
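material = STEP tyrosine phosphatase | reagent = fluorogenic phosphatase substrate OMFP at 25 µM final | doses = single compound dose of 20 µM, 1% DMSO final | schedule = 20 min reaction, room temperature, in the dark | measured by = fluorescence, 480/540 nm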
* hit, by the source's call; / = no result shown. In the library only some 1.8% were active in any assay of this set; here they are far more common.

SMILES | SUMO1 PPI mod | HKDC1 inh | LMPTP block | Scp-1 inhibitor | DNMT1 block | STEP inh
Cc1ccc(OC2CCN(C(=O)[C@H]3O[C@@H](n4ccc(=O)[nH]c4=O)[C@H](O)[C@@H]3O)CC2)cc1 | 5 | / | -1 | / | -7 | -1
COc1cccc2oc3cc(C#Cc4ccccn4)ccc3c(=O)c12 | / | 4 | / | 59* | / | /
Cc1ccc(NC(=O)CN2C(=O)N/C(=C/c3ccc(N4CCOCC4)cc3)C2=O)cc1 | -7 | -2 | -1 | -7 | 22 | 2
O=C(O)c1ccc(N2Cc3ccccc3C2)cc1O | 14 | -15 | -1 | 71* | 8 | 4
O=C(OCc1ccccc1)N1CCC2CC1c1ccc(/C=C/CCCCl)cc12 (centres undefined) | 7 | / | 6 | / | 10 | 4
Cc1ccc(-n2c(C)cc(/C=N/Nc3ccc([N+](=O)[O-])cn3)c2C)cc1 | -5 | 0 | 0 | 102* | 1 | 0
O=C(O)CCN1C(=O)/C(=C\c2ccc(-c3nc4ccccc4s3)o2)SC1=S | 87* | 6 | 41 | 63* | 109* | 79*
NNc1nc2c(Cl)ccc(Cl)c2s1 | 3 | 6 | 85* | -2 | 2 | 33
O=C(CN1CCN(S(=O)(=O)c2ccc(F)cc2)CC1)c1ccc(O)c(O)c1 | -2 | -3 | 66* | -2 | 2 | 2
CC1(C)NC(=O)N(CC(=O)Nc2ccc(-n3cnnn3)cc2)C1=O | -2 | -7 | 2 | 2 | 0 | 0
NS(=O)(=O)c1ccc(-c2ccc(/C=C3\C(=O)Nc4cc(Cl)ccc43)o2)cc1 | 48* | -5 | 22 | -11 | -14 | 0
Cc1ccc(Cl)cc1N1CCN(C(=O)c2cc3c(=O)n(C)c4ccccc4c3n2C)CC1 | 48* | -2 | 7 | -8 | -6 | 2
CCCC[C@@H]1CNC(=O)C(=O)N1CCCC | 49* | / | 17 | / | / | /
CCOc1cc(C(=O)OCC(=O)c2c(C)[nH]c3ccccc23)ccc1OCC(=O)N1CCOCC1 | 39* | -7 | -1 | -9 | -1 | 2
CCOC(=O)c1c(C)oc2c1c(C=NCCO)c(O)c1ccccc12 | 46* | 22 | 5 | -1 | 10 | -2
O=C1/C(=C\c2ccco2)CCC/C1=C\c1ccco1 | -4 | 17 | 3 | -27 | 73* | -14
Nc1ccn(C2C=CC(CO)O2)c(=O)n1 (centres undefined) | 2 | / | -2 | / | / | /
COc1cc(F)ccc1-c1cc(C(=O)NCc2ccc(C(F)(F)F)cc2)[nH]n1 | 0 | / | 1 | / | 5 | -1
CCOc1cccc(CNc2ccc(O)cc2)c1OCc1ccc(Cl)cc1Cl | 68* | 17 | 17 | -5 | -28 | 10
COc1ccc(S(=O)(=O)/N=C2/C=CC(=O)C(C)=C2C)cc1 | 0 | 52* | 2 | 0 | -20 | -3
Cc1ccc(NC(=O)C(C)OC(=O)CCNS(=O)(=O)c2ccc(C)cc2)cc1 (centres undefined) | -2 | -10 | -1 | 2 | 1 | 1
Cc1ccc(NS(=O)(=O)c2cc(C(=O)N(C)C3CCN(C)CC3)ccc2Cl)cc1Cl | -3 | -3 | 0 | -6 | 6 | -3
CC1(C(=O)NS(=O)(=O)c2ccc3c(c2)CCO3)CCN1C(=O)C1(c2ccc(Cl)cc2)CC1 (centres undefined) | 4 | / | -2 | / | 1 | -2
O=C(O)C1Nc2c(C(=O)N3CCOCC3)cccc2C2C=CCC12 (centres undefined) | 29 | 11 | -2 | 51* | 107* | 10
CCn1c(SCC(=O)Nc2ccc3c(c2)c2ccccc2n3CC)nnc1-c1ccco1 | 26 | 11 | 15 | 74* | 96* | 0
SMILES | SUMO1 PPI mod | HKDC1 inh | LMPTP block | Scp-1 inhibitor | DNMT1 block | STEP inh
O=C1Nc2c(Cl)cccc2C1=O | -2 | / | 1 | / | -23 | 4
Cc1sc(NC(=O)C2CC(=O)N(Cc3ccco3)C2)nc1-c1ccccc1 (centres undefined) | 3 | / | 0 | / | -5 | 3
O=C(Nc1ccccc1Cl)c1cnccn1 | -4 | 6 | -1 | -4 | 1 | 4
CC(C)c1nc(SCC(=O)Nc2ccc(C(=O)O)cc2)c2c3c(sc2n1)CCCC3 | 32 | 6 | 53* | 17 | 1 | 1
CC(C)=CCC[C@H](C)C[C@@H]1Cc2[nH][nH]c(=O)c2[C@H](c2ccc(F)cc2)O1 | 5 | / | -1 | / | / | /
CC(OC(=O)C12CC3CC(CC(O)(C3)C1)C2)C(N)=O (centres undefined) | 1 | -8 | -1 | -5 | 3 | -2
Fc1ccc(-[n+]2nc(Nc3ccccc3)sc2-c2c3ccccc3cc3ccccc23)cc1 | -9 | 4 | 67* | 14 | -2 | 6
O=S(=O)(c1cccc(COc2c(Cl)cccc2Cl)c1)N1CCOCC1 | 5 | 4 | 1 | -12 | 2 | -1
Cc1c(/C(O)=C2/C(=O)C(=O)N(CCN3CCOCC3)C2c2cccnc2)cnn1-c1ccccc1 (centres undefined) | -6 | -4 | -4 | -3 | 0 | -6
Cc1ccc(S(=O)(=O)/N=C2\C=C(NS(=O)(=O)c3ccccc3)C(=O)c3ccccc32)c(C)c1 | 26 | 27 | 3 | -5 | 2 | 0
O=C(Nc1nc2ccc(F)cc2s1)C1=COCCO1 | 7 | -3 | 1 | -1 | -2 | 0
O=C(CC1C(=O)NCCN1Cc1ccccc1)NC1CCCCC1 (centres undefined) | -2 | / | -2 | / | 0 | -1
CC(OC(=O)/C(C#N)=C/c1ccc(N(C)C)cc1)C(=O)NCc1ccco1 (centres undefined) | -6 | / | 2 | / | 61* | -2
O=C1NC(Cc2ccc(O)cc2)c2nc3ccccc3c(=O)n2-c2ncccc21 (centres undefined) | 0 | / | 0 | / | 5 | 1
Nc1ccc(Nc2ccncc2)cc1 | 2 | / | 9 | / | 0 | 4
O=C(O)c1cccc(Cn2c(Cl)c(/C=N/NC(=O)c3cc4ccccc4cc3O)sc2=O)c1 | 12 | 18 | 55* | 34 | 23 | 4
COc1ccccc1NC(=O)CSc1ccc(-c2ccco2)nn1 | 1 | 22 | 2 | -5 | 2 | 1
